In ChEMBL document CHEMBL1141228, “Conformationally constrained CCK4 analogues incorporating IBTM and BTD beta-turn mimetics” (J Med Chem, 2005):

Experiments:
[1] = molecular target: T1, Gastrin/cholecystokinin type B receptor (Rattus norvegicus, UniProt P30553); assay: Displacement of [3H]propionylCCK8 from rat cerebral cortex CCK2; format: tissue-based
T1 sequence (P30553 whole entry): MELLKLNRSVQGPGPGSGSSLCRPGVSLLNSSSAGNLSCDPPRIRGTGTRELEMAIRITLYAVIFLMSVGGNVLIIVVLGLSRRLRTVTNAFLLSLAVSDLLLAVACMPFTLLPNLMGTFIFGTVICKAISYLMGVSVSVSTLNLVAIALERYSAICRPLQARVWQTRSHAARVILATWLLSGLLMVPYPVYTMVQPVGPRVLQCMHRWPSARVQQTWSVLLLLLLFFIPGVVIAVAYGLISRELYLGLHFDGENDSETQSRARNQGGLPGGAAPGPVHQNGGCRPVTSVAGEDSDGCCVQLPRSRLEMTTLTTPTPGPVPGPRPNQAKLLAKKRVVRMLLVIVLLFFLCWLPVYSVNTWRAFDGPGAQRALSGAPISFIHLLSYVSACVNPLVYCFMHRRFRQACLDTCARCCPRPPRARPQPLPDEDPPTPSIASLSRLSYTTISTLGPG
How it was run: (§1)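 Binding run on rat tissue homogenates: pancreas for CCK1, cerebral cortex for CCK2. Seven concentrations of test compound, each in duplicate. Values are means or mean ± SEM of at least three experiments.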

[2] = molecular target: T2, Cholecystokinin receptor type A (Rattus norvegicus, UniProt P30551); assay: Displacement of [3H]propionylCCK8 from rat pancreatic CCK1; how it was run: as §1
T2 sequence (P30551 whole entry): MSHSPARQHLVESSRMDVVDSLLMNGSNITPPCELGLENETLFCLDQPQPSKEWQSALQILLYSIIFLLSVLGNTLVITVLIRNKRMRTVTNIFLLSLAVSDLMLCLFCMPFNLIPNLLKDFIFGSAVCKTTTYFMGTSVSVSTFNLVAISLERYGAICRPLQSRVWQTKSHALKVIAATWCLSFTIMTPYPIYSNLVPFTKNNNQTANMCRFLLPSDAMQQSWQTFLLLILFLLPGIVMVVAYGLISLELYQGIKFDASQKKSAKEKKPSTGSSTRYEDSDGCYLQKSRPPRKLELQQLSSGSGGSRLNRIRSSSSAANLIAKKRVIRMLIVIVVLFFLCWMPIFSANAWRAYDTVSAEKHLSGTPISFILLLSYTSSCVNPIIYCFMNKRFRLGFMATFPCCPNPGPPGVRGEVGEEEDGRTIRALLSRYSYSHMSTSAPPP

[3] = molecular target: T3, Cholecystokinin receptor (Rattus norvegicus, UniProt P30551+P30553); assay: Antagonizing activity of CCK8 induced amylase secretion from rat pancreatic acini
T3 sequence (P30551 whole entry): T2 sequence (P30551 whole entry)
T3 sequence (P30553 whole entry): T1 sequence (P30553 whole entry)
How it was run: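 Rat pancreas digested with collagenase (70 U/mL) in three 10-min incubations at 37 °C under O2 to give dispersed acini. Acini incubated 30 min at 37 °C under pure O2 with agitation, 0.1 nM CCK8 as stimulus, test compound at increasing concentrations. Amylase measured by kit; release expressed as percent of acinar amylase; percent inhibition computed against vehicle control; IC50 derived.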

Row | IC50 [1] | IC50 [2] | IC50 [3] | SMILES
1 | > 10000 nM | > 1000 nM | – | CC(C)(C)OC(=O)N[C@@H](Cc1c[nH]c2ccccc12)C(=O)N[C@H]1CC[C@@H]2SC[C@@H](C(=O)N[C@H](Cc3ccccc3)C(N)=O)N2C1=O
2 | > 10000 nM | 817 nM | – | CC(C)(C)OC(=O)N[C@H](Cc1c[nH]c2ccccc12)C(=O)N[C@H]1C[C@@H]2c3[nH]c4ccccc4c3C[C@@H](C(=O)N[C@@H](Cc3ccccc3)C(N)=O)N2C1=O
3 | > 10000 nM | 25.9 nM | 829 nM | CC(C)(C)OC(=O)N[C@H](Cc1c[nH]c2ccccc12)C(=O)N[C@@H]1C[C@H]2c3[nH]c4ccccc4c3C[C@H](C(=O)N[C@@H](Cc3ccccc3)C(N)=O)N2C1=O
4 | > 10000 nM | 625 nM | – | CC(C)(C)OC(=O)N[C@@H](Cc1c[nH]c2ccccc12)C(=O)N[C@H]1C[C@@H]2c3[nH]c4ccccc4c3C[C@@H](C(=O)N[C@@H](Cc3ccccc3)C(N)=O)N2C1=O
5 | > 10000 nM | > 1000 nM | – | CC(C)(C)OC(=O)N[C@H](Cc1c[nH]c2ccccc12)C(=O)N[C@H]1CC[C@@H]2SC[C@@H](C(=O)N[C@H](Cc3ccccc3)C(N)=O)N2C1=O
6 | > 10000 nM | > 10000 nM | – | COC(=O)[C@H](Cc1ccccc1)NC(=O)[C@@H]1Cc2c([nH]c3ccccc23)[C@H]2C[C@H](NC(=O)[C@H](Cc3c[nH]c4ccccc34)NC(=O)OC(C)(C)C)C(=O)N21
7 | > 10000 nM | > 1000 nM | – | CC(C)(C)OC(=O)N[C@@H](Cc1c[nH]c2ccccc12)C(=O)N[C@@H]1C[C@H]2c3[nH]c4ccccc4c3C[C@H](C(=O)N[C@H](Cc3ccccc3)C(N)=O)N2C1=O
8 | – | 1800 nM | – | CSCC[C@H](NC(=O)[C@H](Cc1c[nH]c2ccccc12)NC(=O)OC(C)(C)C)C(=O)N[C@@H](CC(=O)O)C(=O)N[C@@H](Cc1ccccc1)C(N)=O
9 | > 10000 nM | > 10000 nM | – | COC(=O)[C@@H](Cc1ccccc1)NC(=O)[C@@H]1Cc2c([nH]c3ccccc23)[C@H]2C[C@H](NC(=O)[C@@H](Cc3c[nH]c4ccccc34)NC(=O)OC(C)(C)C)C(=O)N21
10 | > 10000 nM | – | – | O=C(N[C@H]1C[C@@H]2c3[nH]c4ccccc4c3C[C@@H](C(=O)N[C@@H](Cc3ccccc3)C(=O)O)N2C1=O)OCc1ccccc1
11 | > 10000 nM | 54.9 nM | 130 nM | CC(C)(C)OC(=O)N[C@@H](Cc1c[nH]c2ccccc12)C(=O)N[C@@H]1C[C@H]2c3[nH]c4ccccc4c3C[C@H](C(=O)N[C@@H](Cc3ccccc3)C(N)=O)N2C1=O
12 | > 10000 nM | > 1000 nM | – | CC(C)(C)OC(=O)N[C@@H](Cc1c[nH]c2ccccc12)C(=O)N[C@H]1CC[C@@H]2SC[C@@H](C(=O)N[C@@H](Cc3ccccc3)C(N)=O)N2C1=O
13 | > 10000 nM | 582 nM | – | CC(C)(C)OC(=O)N[C@H](Cc1c[nH]c2ccccc12)C(=O)N[C@@H]1C[C@H]2c3[nH]c4ccccc4c3C[C@H](C(=O)N[C@H](Cc3ccccc3)C(N)=O)N2C1=O
14 | > 10000 nM | > 1000 nM | – | CC(C)(C)OC(=O)N[C@H](Cc1c[nH]c2ccccc12)C(=O)N[C@H]1CC[C@@H]2SC[C@@H](C(=O)N[C@@H](Cc3ccccc3)C(N)=O)N2C1=O
15 | 938 nM | > 1000 nM | – | CC(C)(C)OC(=O)N[C@H](Cc1c[nH]c2ccccc12)C(=O)N[C@H]1C[C@@H]2c3[nH]c4ccccc4c3C[C@@H](C(=O)N[C@H](Cc3ccccc3)C(N)=O)N2C1=O
16 | 524 nM | > 1000 nM | – | CC(C)(C)OC(=O)N[C@@H](Cc1c[nH]c2ccccc12)C(=O)N[C@H]1C[C@@H]2c3[nH]c4ccccc4c3C[C@@H](C(=O)N[C@H](Cc3ccccc3)C(N)=O)N2C1=O
